ChEMBL document CHEMBL1275458, “First molecular characterization of group B streptococci with reduced penicillin susceptibility” (2008)
In brackets after ≈: the same amount, converted by molar mass.

test system: Streptococcus agalactiae; experiment: Antimicrobial activity against penicillin-resistant Streptococcus agalactiae B503 by agar dilution method; assay type: functional
In short: (§1)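 Agar dilution MICs run per the CLSI recommendation. S. pneumoniae ATCC 49619 was included as the quality control strain. β-lactams tested were penicillin G, penicillin V, ampicillin, oxacillin, cefazolin, cefepime, cefotaxime, ceftizoxime and meropenem. Test strains were S. agalactiae clinical sputum isolates and ATCC strains BAA-611 and 12403.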

Row | Structure (SMILES) | MIC [µg/mL]
1 | CC1(C)S[C@@H]2[C@H](NC(=O)[C@H](N)c3ccccc3)C(=O)N2[C@H]1C(=O)O [AMPICILLIN] | 0.5 (≈ 1.43 µM)

test system: Streptococcus pneumoniae; experiment: Antimicrobial activity against Streptococcus pneumoniae ATCC 49619 by agar dilution method; assay type: functional
In short: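 MIC by agar dilution per CLSI recommendations. The strain is a penicillin-susceptible S. pneumoniae quality-control strain, run alongside the clinical GBS isolates. β-lactams tested were penicillin G, penicillin V, ampicillin, oxacillin, cefazolin, cefepime, cefotaxime, ceftizoxime and meropenem.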

Row | Structure (SMILES) | MIC [µg/mL]
2 | CC1(C)S[C@@H]2[C@H](NC(=O)[C@H](N)c3ccccc3)C(=O)N2[C@H]1C(=O)O [AMPICILLIN] | 0.12 (≈ 0.343 µM)

test system: Streptococcus agalactiae; experiment: Antimicrobial activity against penicillin-resistant Streptococcus agalactiae B10 by agar dilution method; assay type: functional; in short: as §1

Row | Structure (SMILES) | MIC [µg/mL]
3 | CC1(C)S[C@@H]2[C@H](NC(=O)[C@H](N)c3ccccc3)C(=O)N2[C@H]1C(=O)O [AMPICILLIN] | 0.12 (≈ 0.343 µM)

test system: Streptococcus agalactiae; experiment: Antimicrobial activity against penicillin-resistant Streptococcus agalactiae ATCC BAA-611 harboring PBP-2X V405A mutant gene by agar dilution method; assay type: functional; in short: as §1

Row | Structure (SMILES) | MIC [µg/mL]
4 | CC1(C)S[C@@H]2[C@H](NC(=O)[C@H](N)c3ccccc3)C(=O)N2[C@H]1C(=O)O [AMPICILLIN] | 0.25 (≈ 0.715 µM)

test system: Streptococcus agalactiae; experiment: Antimicrobial activity against penicillin-resistant Streptococcus agalactiae B6 by agar dilution method; assay type: functional; in short: as §1

Row | Structure (SMILES) | MIC [µg/mL]
5 | CC1(C)S[C@@H]2[C@H](NC(=O)[C@H](N)c3ccccc3)C(=O)N2[C@H]1C(=O)O [AMPICILLIN] | 0.12 (≈ 0.343 µM)

test system: Streptococcus agalactiae; experiment: Antimicrobial activity against penicillin-resistant Streptococcus agalactiae B514 by agar dilution method; assay type: functional; in short: as §1

Row | Structure (SMILES) | MIC [µg/mL]
6 | CC1(C)S[C@@H]2[C@H](NC(=O)[C@H](N)c3ccccc3)C(=O)N2[C@H]1C(=O)O [AMPICILLIN] | 0.5 (≈ 1.43 µM)

test system: Streptococcus agalactiae; experiment: Antimicrobial activity against penicillin-resistant Streptococcus agalactiae B68 by agar dilution method; assay type: functional; in short: as §1

Row | Structure (SMILES) | MIC [µg/mL]
7 | CC1(C)S[C@@H]2[C@H](NC(=O)[C@H](N)c3ccccc3)C(=O)N2[C@H]1C(=O)O [AMPICILLIN] | 0.5 (≈ 1.43 µM)

test system: Streptococcus agalactiae; experiment: Antimicrobial activity against penicillin-resistant Streptococcus agalactiae B7 by agar dilution method; assay type: functional; in short: as §1

Row | Structure (SMILES) | MIC [µg/mL]
8 | CC1(C)S[C@@H]2[C@H](NC(=O)[C@H](N)c3ccccc3)C(=O)N2[C@H]1C(=O)O [AMPICILLIN] | 0.12 (≈ 0.343 µM)

test system: Streptococcus agalactiae; experiment: Antimicrobial activity against penicillin-resistant Streptococcus agalactiae B12 by agar dilution method; assay type: functional; in short: as §1

Row | Structure (SMILES) | MIC [µg/mL]
9 | CC1(C)S[C@@H]2[C@H](NC(=O)[C@H](N)c3ccccc3)C(=O)N2[C@H]1C(=O)O [AMPICILLIN] | 0.25 (≈ 0.715 µM)

test system: Streptococcus agalactiae; experiment: Antimicrobial activity against penicillin-resistant Streptococcus agalactiae B502 by agar dilution method; assay type: functional; in short: as §1

Row | Structure (SMILES) | MIC [µg/mL]
10 | CC1(C)S[C@@H]2[C@H](NC(=O)[C@H](N)c3ccccc3)C(=O)N2[C@H]1C(=O)O [AMPICILLIN] | 0.5 (≈ 1.43 µM)

test system: Streptococcus agalactiae; experiment: Antimicrobial activity against penicillin-resistant Streptococcus agalactiae B60 by agar dilution method; assay type: functional; in short: as §1

Row | Structure (SMILES) | MIC [µg/mL]
11 | CC1(C)S[C@@H]2[C@H](NC(=O)[C@H](N)c3ccccc3)C(=O)N2[C@H]1C(=O)O [AMPICILLIN] | 0.25 (≈ 0.715 µM)

test system: Streptococcus agalactiae; experiment: Antimicrobial activity against penicillin-resistant Streptococcus agalactiae B40 by agar dilution method; assay type: functional; in short: as §1

Row | Structure (SMILES) | MIC [µg/mL]
12 | CC1(C)S[C@@H]2[C@H](NC(=O)[C@H](N)c3ccccc3)C(=O)N2[C@H]1C(=O)O [AMPICILLIN] | 0.12 (≈ 0.343 µM)

test system: Streptococcus agalactiae; experiment: Antimicrobial activity against penicillin-susceptible Streptococcus agalactiae ATCC 12403 by agar dilution method

Row | Structure (SMILES) | MIC [µg/mL]
13 | CC1(C)S[C@@H]2[C@H](NC(=O)[C@H](N)c3ccccc3)C(=O)N2[C@H]1C(=O)O [AMPICILLIN] | 0.12 (≈ 0.343 µM)

test system: Streptococcus agalactiae; experiment: Antimicrobial activity against penicillin-resistant Streptococcus agalactiae B513 by agar dilution method; assay type: functional; in short: as §1

Row | Structure (SMILES) | MIC [µg/mL]
14 | CC1(C)S[C@@H]2[C@H](NC(=O)[C@H](N)c3ccccc3)C(=O)N2[C@H]1C(=O)O [AMPICILLIN] | 0.5 (≈ 1.43 µM)

test system: Streptococcus agalactiae; experiment: Antimicrobial activity against penicillin-susceptible Streptococcus agalactiae ATCC BAA-611 by agar dilution method

Row | Structure (SMILES) | MIC [µg/mL]
15 | CC1(C)S[C@@H]2[C@H](NC(=O)[C@H](N)c3ccccc3)C(=O)N2[C@H]1C(=O)O [AMPICILLIN] | 0.12 (≈ 0.343 µM)

test system: Streptococcus agalactiae; experiment: Antimicrobial activity against penicillin-resistant Streptococcus agalactiae B516 by agar dilution method; assay type: functional; in short: as §1

Row | Structure (SMILES) | MIC [µg/mL]
16 | CC1(C)S[C@@H]2[C@H](NC(=O)[C@H](N)c3ccccc3)C(=O)N2[C@H]1C(=O)O [AMPICILLIN] | 0.25 (≈ 0.715 µM)

test system: Streptococcus agalactiae; experiment: Antimicrobial activity against penicillin-resistant Streptococcus agalactiae B8 by agar dilution method; assay type: functional; in short: as §1

Row | Structure (SMILES) | MIC [µg/mL]
17 | CC1(C)S[C@@H]2[C@H](NC(=O)[C@H](N)c3ccccc3)C(=O)N2[C@H]1C(=O)O [AMPICILLIN] | 0.5 (≈ 1.43 µM)

test system: Streptococcus agalactiae; experiment: Antimicrobial activity against penicillin-resistant Streptococcus agalactiae ATCC BAA-611 harboring PBP-2X Q557E mutant gene by agar dilution method; assay type: functional; in short: as §1

Row | Structure (SMILES) | MIC [µg/mL]
18 | CC1(C)S[C@@H]2[C@H](NC(=O)[C@H](N)c3ccccc3)C(=O)N2[C@H]1C(=O)O [AMPICILLIN] | 0.12 (≈ 0.343 µM)

test system: Streptococcus agalactiae; experiment: Antimicrobial activity against penicillin-resistant Streptococcus agalactiae B1 by agar dilution method; assay type: functional; in short: as §1

Row | Structure (SMILES) | MIC [µg/mL]
19 | CC1(C)S[C@@H]2[C@H](NC(=O)[C@H](N)c3ccccc3)C(=O)N2[C@H]1C(=O)O [AMPICILLIN] | 0.12 (≈ 0.343 µM)
